# In the library only some 2.3% were active in any assay of this set; here they are far more common.
# Statin myotox sup = suppressors of statin myotoxicity in C2C12 myotubes, primary screen, cell-based, single point, plate reader; C2C12 myotubes + simvastatin, ATP luminescence, 48 h; scaled: DMSO 0, geranylgeraniol control 100; rescue of ATP level, % at 7.49 µM; 330,000 compounds, 0.78% hits;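 active = mean ATP rescue above about 67%, or every replicate alone reaching that limit, limit read from the data, passing the limit was not always enough; inconclusive = no clear call, values can overlap the other calls; inactive = mean under the limit and some replicate under it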;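 also: myotubes were challenged with 10 µM simvastatin during compound exposure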
# CFTR F508del cor = F508del CFTR correction, initial screen, CFBE line, single point. CFBE cells, YFP halide quenching; stimulated with forskolin plus potentiator P3; % fluorescence drop versus neutral controls. activity (quench increase), % at 7.58 µM. 350,000 compounds, 0.36% hits;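 active = mean added fluorescence quench of at least 8% versus neutral control, with both replicates also reaching 8%; inconclusive = only one of the mean or replicate conditions met; inactive = mean below 8% and not both replicates reaching 8%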;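 also: cells transiently co-express mutant CFTR-F508del with the halide-sensitive YFP; corrector assay measuring rescue of mutant channel to the surface after 24 h compound exposure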
# DENV2 CPE rescue = inhibitors of DENV2 cytopathic effect, primary screen, cell-based, plate reader, single concentration. DENV2-infected cells, cytopathic effect rescue. CPE inhibition, % at 9.99 µM. 350,000 compounds, 1.7% hits; in the data active = CPE inhibition above about 20%, passing the limit was not always enough; inconclusive = no clear call, values can overlap the other calls; tested in BHK-21 cells;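 also: 0% = median of neutral control wells and 100% = median of positive control wells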
# ERp5 block = inhibitors of ERp5-driven insulin aggregation, primary screen, biochemical, turbidity, absorbance 650 nm, single point | Protein disulfide-isomerase A6 (Homo sapiens), Q15084 | 90 min | inhibition, % at 9.99 µM | 350,000 compounds, 0.05% hits;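 active = mean replicate inhibition above about 25%, with every replicate also reaching it, limit read from the data, passing the limit was not always enough; inconclusive = only one of those two criteria met; inactive = neither criterion met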
# Target sequence (Q15084 whole entry, looked up): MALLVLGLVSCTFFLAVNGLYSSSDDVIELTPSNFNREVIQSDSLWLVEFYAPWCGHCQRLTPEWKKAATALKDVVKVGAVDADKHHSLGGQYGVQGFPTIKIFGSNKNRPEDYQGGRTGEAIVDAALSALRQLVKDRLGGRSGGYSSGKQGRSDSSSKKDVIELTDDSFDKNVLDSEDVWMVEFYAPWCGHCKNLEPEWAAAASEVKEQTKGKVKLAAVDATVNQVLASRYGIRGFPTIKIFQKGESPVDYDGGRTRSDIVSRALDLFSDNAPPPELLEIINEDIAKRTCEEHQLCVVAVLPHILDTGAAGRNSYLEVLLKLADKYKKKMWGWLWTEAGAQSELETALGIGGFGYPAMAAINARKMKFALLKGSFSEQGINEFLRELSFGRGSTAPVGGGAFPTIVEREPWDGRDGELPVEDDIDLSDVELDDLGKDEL
# Cneo AK release = Cryptococcus neoformans cell lysis inducers, primary screen, AK release luminescence, single concentration | C. neoformans lysis, adenylate kinase release luminescence, 4 h; normalised: neutral wells 0, clomiphene wells 100 | lysis activity, % at 15 µM | 360,000 compounds, 0.2% hits | AID 651654, 2012;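 active = mean lysis activity across replicates of at least 80%, whatever share of replicates individually reach that level; inactive = mean lysis activity below 80%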
#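 Test system: log-phase Cryptococcus neoformans yeast cells. Input: 5 × 10^6 yeast cells/mL. Medium: fresh YPD growth medium. Doses: single dose. Incubation: static 4 h at 37 °C with compound, 1 h detection. Measured by: luminescent adenylate kinase detection reagent. Read-out: signal increase indicating cell lysis. Benchmarks: Clomiphene.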
# The depositor's hits bear a star; ? = inconclusive; nt = no result shown; ! = repeats disagree.
SMILES,Statin myotox sup,CFTR F508del cor,DENV2 CPE rescue,ERp5 block,Cneo AK release
CCC(=O)N1CC2(C1)[C@H](c1ccccc1)[C@@H](CO)N2CCC(F)(F)F,nt,-1.3,-3.4,-0.7,nt
CCC(=O)Nc1ccc2c(c1)OC[C@H](C)N(Cc1ccccn1)C[C@@H](C)[C@H](OC)CN(C)C2=O,2.9,-0.6,31.7*,2.4,54.9
CCCNC(=O)N1C[C@@H](C)[C@H](OC)CN(C)C(=O)c2ccc(NC(C)=O)cc2OC[C@@H]1C,nt,-1.6,-0.7,7.5,nt
CCC(=O)NC[C@@H]1N[C@@H](CO)[C@H]1c1ccc(-c2cccc(C#N)c2)cc1,11.3,-1.7,2.4,-6.1,0.5
CN(C)CC(=O)NC[C@H]1N[C@@H](CO)[C@H]1c1ccc(-c2cccc(C#N)c2)cc1,-15.6,4.4,24.9*,0.2,43.8
CO[C@@H]1CN(C)C(=O)c2ccc(NC(=O)C3CC3)cc2OC[C@@H](C)N(Cc2ccc(F)cc2)C[C@H]1C,4.9,-1.6,?,-4.4,-0.6
COCC(=O)N(C)C[C@@H]1Oc2ncc(-c3ccc(C)cc3)cc2C(=O)N([C@H](C)CO)C[C@@H]1C,9.1,-1.0,3.2,1.7,3.3
CCCC(=O)Nc1ccc2c(c1)C(=O)N(C)C[C@@H](OC)[C@@H](C)CN(Cc1ccc(-c3ccccn3)cc1)[C@@H](C)CO2,5.6,-0.5,-5.6,7.0,-1.0
CO[C@@H]1CN(C)C(=O)c2ccc(NS(=O)(=O)c3ccccc3)cc2OC[C@@H](C)N(C(=O)NC(C)C)C[C@H]1C,-2.3,1.2,-0.1,-4.0,53.5
CCCC(=O)Nc1ccc2c(c1)OC[C@@H](C)N(Cc1ccccn1)C[C@H](C)[C@@H](OC)CN(C)C2=O,-11.7,1.3,63.6*,5.4,-3.4
CCCC(=O)Nc1ccc2c(c1)OC[C@H](C)N(Cc1ccccc1)C[C@H](C)[C@@H](OC)CN(C)C2=O,nt,-1.4,31.6*,nt,nt
CO[C@H]1CN(C)C(=O)c2cc(NS(=O)(=O)CC(F)(F)F)ccc2OC[C@H](C)N(Cc2cccnc2)C[C@@H]1C,-1.9,-3.2,37.1*,0.4,102.9*
C=C1C(=O)C23C(O)C1CCC2C12COC3(O)C(O)C1C(C)(C)CCC2O (stereo not given),110.3*,-16.9,-13.2,-2.4,-2.0
CO[C@@H]1CN(C)C(=O)c2ccc(NC(=O)C3CC3)cc2OC[C@H](C)N(Cc2ccc(F)cc2)C[C@H]1C,13.6,0.1,-12.6,-5.9,86.0*
CC(C)NC(=O)N(C)C[C@H]1OCCCC[C@H](C)Oc2ccc(NC(=O)Cc3ccccc3)cc2C(=O)N([C@@H](C)CO)C[C@H]1C,nt,-0.3,7.8,3.5,-0.4
CCCC(=O)Nc1ccc2c(c1)OC[C@@H](C)N(Cc1ccccn1)C[C@H](C)[C@H](OC)CN(C)C2=O,-9.2,-1.1,-2.8,2.3,0.1
CC=Cc1ccc2n(c1=O)C[C@H]1[C@H](CO)[C@@H](C(=O)N[C@H](C)c3ccccc3)N(C(=O)c3cnccn3)[C@@H]21 (mixture of isomers),15.1,nt,-1.3,4.2,-1.8
COc1ccccc1CN1C[C@H](C)[C@H](OC)CN(C)C(=O)c2ccc(NC(C)=O)cc2OC[C@H]1C,0.3,1.1,43.3*,-1.2,1.0
Cc1cccc(-c2ccc(C3[C@H]4CNC[C@@H]3N4C(=O)Nc3ccc(F)cc3)cc2)c1 (stereo not given in full),nt,1.4,27.8*!,2.7,nt
COc1cccc(-c2ccc(C3[C@H]4CNC[C@@H]3N4Cc3cccnc3)cc2)c1 (stereo not given in full),nt,-1.4,28.2*,nt,nt
CO[C@@H]1CN(C)C(=O)c2ccc(NC(=O)Nc3c(C)noc3C)cc2OC[C@@H](C)N(C)C[C@@H]1C,1.6,2.9,-6.1,6.1,1.0
C[C@H]1CN([C@@H](C)CO)C(=O)c2cccc(NC(=O)c3ccc(-c4nccs4)cc3)c2O[C@@H]1CN(C)S(=O)(=O)c1cn(C)cn1,nt,-1.3,?,1.1,4.2
COc1ccc(NC(=O)N2[C@@H]3CNC[C@H]2C3c2ccc(/C=C/c3ccccc3)cc2)cc1 (stereo not given in full),nt,-0.1,24.6*,-1.0,nt
CO[C@H]1CN(C)C(=O)c2ccc(NS(=O)(=O)CC(F)(F)F)cc2OC[C@H](C)N(Cc2cccnc2)C[C@@H]1C,-2.2,-1.1,12.2,4.1,-0.2
CCC(=O)Nc1ccc2c(c1)OC[C@H](C)N(Cc1cccnc1)C[C@H](C)[C@H](OC)CN(C)C2=O,-12.6,3.7,1.5,28.6*,0.0
SMILES,Statin myotox sup,CFTR F508del cor,DENV2 CPE rescue,ERp5 block,Cneo AK release
CO[C@H]1CN(C)C(=O)c2ccc(NC(=O)C3CCCCC3)cc2OC[C@@H](C)N(C)C[C@@H]1C,1.4,-0.8,4.6,-2.5,-2.8
N#Cc1ccc(-c2ccc(C3[C@H]4CNC[C@@H]3N4C(=O)NC3CCCCC3)cc2)cc1 (stereo not given in full),nt,-1.7,23.0*,nt,nt
COc1ccc(CN2C[C@H](C)[C@@H](OC)CN(C)C(=O)c3cc(NC(=O)c4nc5ccccc5s4)ccc3OC[C@@H]2C)cc1,28.4,-1.2,31.0*,-4.2,-1.3
O=C(Nc1ccccc1)N[C@H]1CC[C@@H](CCn2cc(-c3ccccc3F)nn2)O[C@H]1CO,nt,-0.2,-2.7,-11.8,nt
CCCNC(=O)N1[C@@H]2CNC[C@H]1C2c1ccc(-c2cccc(C#N)c2)cc1 (stereo not given in full),nt,0.5,20.7*!,5.1,nt
COc1cccc(CN2[C@@H]3CNC[C@H]2C3c2ccc(-c3cccc(OC)c3)cc2)c1 (stereo not given in full),nt,-0.7,12.5,-3.8,nt
CCCNC(=O)Nc1ccc2c(c1)OC[C@H](C)N(Cc1ccncc1)C[C@H](C)[C@@H](OC)CN(C)C2=O,-16.6,-2.1,-3.4,0.7,-3.6
CCCNC(=O)Nc1ccc2c(c1)OC[C@H](C)N(Cc1ccncc1)C[C@@H](C)[C@@H](OC)CN(C)C2=O,-8.6,-2.2,45.1*,2.2,-2.5
CCCC(=O)Nc1ccc2c(c1)OC[C@H](C)N(Cc1ccccn1)C[C@H](C)[C@H](OC)CN(C)C2=O,4.3,3.5,-5.5,-0.8,112.7*
CN(C)C(=O)c1ccc(-c2ccc(C3[C@H]4CNC[C@@H]3N4C(=O)NC3CCCCC3)cc2)cc1 (stereo not given in full),nt,-3.1,-8.1,-2.1,nt
CCCC(=O)Nc1ccc2c(c1)C(=O)N(C)C[C@H](OC)[C@H](C)CN(Cc1ccc(-c3ccccn3)cc1)[C@@H](C)CO2,18.4,1.6,28.3*,4.0,0.0
CCCC(=O)Nc1ccc2c(c1)OC[C@H](C)N(Cc1ccccc1)C[C@H](C)[C@H](OC)CN(C)C2=O,24.5,-0.6,-2.9,1.2,-0.8
